Screening data deposited in PubChem BioAssay by Broad Institute.
SIRT5 block – SIRT5 desuccinylase inhibitors, primary screen, biochemical, fluorescence imaging, single point, set 5. Purified SirT5, succinyl-peptide AMC, trypsin-coupled fluorescence. inhibition, % at 15 µM. hit rate 1.1% among 330,000. AID 652115, 2013; in the data active = inhibition above about 15%; inconclusive = no clear call, values can overlap the other calls
Target sequence (Q9NXA8 whole entry, looked up): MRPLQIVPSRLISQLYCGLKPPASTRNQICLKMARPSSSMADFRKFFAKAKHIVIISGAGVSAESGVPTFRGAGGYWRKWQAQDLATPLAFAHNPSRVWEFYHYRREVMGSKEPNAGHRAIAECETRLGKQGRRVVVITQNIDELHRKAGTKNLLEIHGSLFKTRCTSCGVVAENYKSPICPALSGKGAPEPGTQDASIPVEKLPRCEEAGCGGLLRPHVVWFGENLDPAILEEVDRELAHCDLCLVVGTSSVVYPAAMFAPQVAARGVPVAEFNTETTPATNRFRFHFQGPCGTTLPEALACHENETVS
DENV2 CPE – inhibitors of DENV2 cytopathic effect, primary screen, cell-based, plate reader, single concentration; DENV2-infected cells, cytopathic effect rescue; CPE inhibition, % at 9.99 µM; hit rate 1.7% among 350,000; AID 651640, 2012; in the data active = CPE inhibition above about 20%, passing the limit was not always enough; inconclusive = no clear call, values can overlap the other calls; tested in BHK-21 cells
E-sel inducer – E-selectin induction in HUVECs, primary screen, imaging, HUVEC, immunofluorescence imaging, single point | P16581 | normalized: neutral wells 0, TNF-alpha wells 100 | activation, % at 7.58 µM | hit rate 0.37% among 260,000 | AID 686992, 2013;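 active = mean E-selectin-positive cell signal at least 10% of the positive control, reached in at least 60% of replicates, without over 20% cell loss; inconclusive = no rule given, readout overlaps actives, possibly toxicity-flagged; inactive = the rest, including those meeting only one limit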
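Read-out basis: % PE-positive cells; Test system: HUVEC primary endothelial cells; Technique: immunofluorescence imaging; Dosing: single-point compound dose.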
Large screens that a line does not name were inactive. A selection: hits, their analogues and other compounds. The true share with any hit is near 2.8%.

CN1C[C@@H](O)COC[C@H]2O[C@H](CC(=O)N3CCN(c4ccccc4)CC3)CC[C@@H]21	none
CCCC(=O)Nc1ccc2c(c1)C(=O)N(C)C[C@@H](OC)[C@H](C)CN(CC1CCCC1)[C@@H](C)CO2	none (no result: SIRT5 block, DENV2 CPE)
CCCN1C[C@@H](C)[C@H](OC)CN(C)C(=O)c2ccc(NC(=O)c3cccc(F)c3)cc2OC[C@H]1C	none
CC(=O)Nc1scc(C)c1-c1nc2ccccc2s1	DENV2 CPE 50
CCCNC(=O)Nc1ccc2c(c1)OC[C@H](C)N(C(=O)C1CCCCC1)C[C@H](C)[C@@H](OC)CN(C)C2=O	none
C[C@H]1CN([C@@H](C)CO)C(=O)c2cccc(NS(C)(=O)=O)c2O[C@H]1CN(C)S(C)(=O)=O	E-sel inducer 36
COc1ccc(S(=O)(=O)N[C@H]2CC[C@H](CCNC(=O)Cc3ccccn3)O[C@@H]2CO)cc1	none
O=C(O)CC/C(=C\c1ccc(N2CCCC2)c([N+](=O)[O-])c1)c1nc2ccccc2s1	none
C[C@@H]1CCCCO[C@@H](CN(C)Cc2ccc(C(=O)O)cc2)[C@H](C)CN([C@H](C)CO)C(=O)c2cc(NC(=O)CCCN(C)C)ccc2O1	none
C[C@H](O)C#Cc1ccc2c(c1)O[C@@H](CN(C)C(=O)C1CC1)[C@@H](C)CN([C@H](C)CO)S2(=O)=O	none
O=S(=O)(c1ccc(F)cc1)N1CCCCN2[C@@H](CO)[C@H](c3ccc(C#CC4CCCC4)cc3)[C@@H]2C1	SIRT5 block 27 (no result: E-sel inducer)
C[C@@H]1CN([C@H](C)CO)C(=O)c2cc(C#Cc3cccnc3)cnc2O[C@H]1CN(C)C(=O)CC1CC1	none
C[C@H](CO)N1C[C@H](C)[C@@H](CN(C)C(=O)Cc2ccccc2)OCCCC[C@H](C)Oc2ccc(NS(=O)(=O)c3ccccc3)cc2C1=O	none
CC(=O)Nc1ccc(S(=O)(=O)NNc2cccc(C)c2)cc1	E-sel inducer 57
COc1ccc(S(=O)(=O)Nc2ccc3c(c2)CC(=O)N([C@H](C)CO)C[C@H](C)[C@H](CN(C)Cc2ccc(Oc4ccccc4)cc2)O3)cc1	none
C[C@H](CO)N1C[C@H](C)[C@@H](CN(C)Cc2ccc(Cl)c(Cl)c2)Oc2ccc(NC(=O)Cc3ccccc3)cc2CC1=O	none
COc1ccc(NC(=O)N(C)C[C@H]2OCCCC[C@@H](C)Oc3ccc(NC(=O)CCC(F)(F)F)cc3C(=O)N([C@H](C)CO)C[C@H]2C)cc1	none
Cn1cnc(S(=O)(=O)N2C[C@@H](O)COC[C@@H]3O[C@@H](CC(=O)NC4CCCC4)CC[C@H]32)c1	DENV2 CPE 114.3
CO[C@@H](CN(C)C(=O)c1ccccc1F)[C@@H](C)CN([C@@H](C)CO)S(=O)(=O)c1ccc(C)cc1	none
O=C1CCN(Cc2ccc(Br)cc2)CCN1[C@H](CO)c1ccccc1	none (no result: SIRT5 block)
COc1cc(NC(=O)Cc2ccc([N+](=O)[O-])cc2)c(C(=O)O)cc1OC	SIRT5 block 19.5
COc1ccccc1C(=O)NC(C(=O)NCCc1nc2ccccc2[nH]1)=C(C)C	none
COc1cccc(/C=C/C(=O)NCCc2ccc3c(c2)OCCO3)c1	none
CCCC#Cc1cnc2c(c1)C(=O)N([C@@H](C)CO)C[C@H](C)[C@H](CN(C)C(=O)c1ccc(F)cc1)O2	none
COCC(=O)N1C[C@@H]2[C@H](c3ccccc31)[C@H](CO)N2Cc1cc(F)ccc1F	SIRT5 block 20
C[C@H]1CN([C@@H](C)CO)C(=O)c2cc(NS(C)(=O)=O)ccc2O[C@H]1CN(C)CC1CC1	none
CCN1[C@@H]2Cn3c(ccc(/C=C/c4ccccc4)c3=O)[C@H]1[C@@H](C(=O)N1CCCCC1)[C@@H]2CO	none (no result: SIRT5 block, DENV2 CPE)
CN1C(=O)c2cc(NC(=O)C3CCCC3)ccc2OC[C@H]2O[C@@H](CC(=O)NCC3CC3)CC[C@@H]21	DENV2 CPE 32.4
C[C@@H]1CN([C@H](C)CO)C(=O)Cc2cc(NC(=O)Nc3ccc(C(F)(F)F)cc3)ccc2O[C@@H]1CN(C)S(=O)(=O)c1cccs1	DENV2 CPE 27
CCCNC(=O)Nc1ccc2c(c1)C(=O)N(C)C[C@@H](OC)[C@@H](C)CN(Cc1ccccn1)[C@H](C)CO2	none (no result: SIRT5 block, DENV2 CPE)
CC(=O)N(C)C[C@H]1Oc2ncc(-c3ccccc3F)cc2C(=O)N([C@@H](C)CO)C[C@H]1C	none
CCCNC(=O)N[C@@H]1CC[C@H](CC(=O)NC2CCCCC2)O[C@@H]1CO	none
COC(=O)C[C@H]1C[C@H]2c3cc(NC(=O)Nc4ccc(OC)cc4)ccc3O[C@H]2[C@H](CO)O1	none (no result: SIRT5 block)
CCCCCCN1CCN(C2CN(C3CCCCC3)S(=O)(=O)C2)CC1 (centres undefined)	SIRT5 block 39
C[C@H](NC(=O)[C@@H]1CCCN1C(=O)[C@@H]1CCCN1C(=O)OC(C)(C)C)c1ccccc1	SIRT5 block 16.4, DENV2 CPE inconclusive
